Data set [1] addresses T1, Monoglyceride lipase (Homo sapiens) (UniProt Q99685).
T1 sequence (whole entry): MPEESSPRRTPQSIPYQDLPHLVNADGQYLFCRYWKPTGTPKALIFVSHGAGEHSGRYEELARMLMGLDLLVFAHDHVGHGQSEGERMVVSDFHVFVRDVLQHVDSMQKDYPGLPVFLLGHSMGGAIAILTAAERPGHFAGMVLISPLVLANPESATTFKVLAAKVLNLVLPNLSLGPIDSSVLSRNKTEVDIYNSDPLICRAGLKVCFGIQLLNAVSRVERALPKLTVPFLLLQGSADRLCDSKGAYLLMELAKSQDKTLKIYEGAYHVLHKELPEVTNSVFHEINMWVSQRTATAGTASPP
Nature of the data set: Ratio of Kinact to Ki for human recombinant MAGL using 7-HCA as substrate after 60 mins by fluorescence assay. The method in brief:
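Run as the MAGL 7-HCA assay, but substrate added with no preincubation (T = 0), fluorescence read every minute at decreasing compound concentrations to give progress curves. kobs from each curve; kinact/KI from a plot of kobs against compound concentration.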

Data set [2] concerns the target T2, Platelet-activating factor acetylhydrolase (Homo sapiens) (UniProt Q13093).
T2 sequence (whole entry): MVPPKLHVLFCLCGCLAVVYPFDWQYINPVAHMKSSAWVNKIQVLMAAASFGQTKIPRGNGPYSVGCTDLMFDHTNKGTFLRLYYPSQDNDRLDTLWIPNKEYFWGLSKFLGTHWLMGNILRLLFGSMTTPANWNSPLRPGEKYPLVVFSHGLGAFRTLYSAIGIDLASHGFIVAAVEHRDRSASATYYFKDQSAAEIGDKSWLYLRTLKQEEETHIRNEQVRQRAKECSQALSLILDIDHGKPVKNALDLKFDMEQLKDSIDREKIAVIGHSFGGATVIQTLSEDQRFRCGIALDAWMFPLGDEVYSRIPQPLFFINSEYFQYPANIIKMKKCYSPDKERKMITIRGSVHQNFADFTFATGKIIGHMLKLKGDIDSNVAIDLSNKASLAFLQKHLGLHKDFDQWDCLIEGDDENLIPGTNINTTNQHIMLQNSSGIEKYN
Nature of the data set: Inhibition of human PLA2G7 at 1 to 10 uM relative to control.

Data set [3] deals with Mus musculus. Nature of the data set: In vivo inhibition of MAGL in C57Bl6 mouse assessed as increase in 2-AG levels in brain at 10 mg/kg, sc after 8 hrs by LC-MS/MS method relative to control. It counts as functional. The method in brief:
(§1)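 C57Bl6 mice, 7 weeks old, 4 per cage, food and water ad libitum, dosed subcutaneously in DMSO/Cremophor/saline (5:5:90, v/v/v). Brains taken after isoflurane, cardiac puncture and cervical dislocation at 0.5, 1, 2, 4, 8, 12 and 24 h (3 mice per time point); vehicle group at 1 h. Frozen in liquid nitrogen, homogenized in 3 volumes PMSF/NH4OAc buffer pH 2.0, d5-2-AG internal standard, ACN extraction, LC-MS/MS (positive ESI, SRM).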

The nature of data set [4]: Ratio of unbound drug level in C57Bl6 mouse brain to plasma at 10 mg/kg, sc. It counts as ADME, organism-based. An outline of the steps:
(§2)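 Subcutaneous dosing of C57Bl6 mice in DMSO/Cremophor/saline (5:5:90). Plasma (NaF/K2EDTA tubes) and cerebellum collected at 0.5–24 h, 3 mice per time point. Cerebellum diluted 1:4 (w/v) with water and homogenized; samples deproteinated with methanol/acetonitrile plus internal standard, then HPLC-MS/MS. LLOQ 1.0 ng/mL plasma, 0.5 ng/mL brain homogenate. PK parameters by noncompartmental analysis.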

Data set [5] can be described thus: Tmax in C57Bl6 mouse at 10 mg/kg, sc. As to conditions: in vivo. In kind it is ADME, organism-based. The method in brief: as §2
Data set [6] relates to Brain. Nature of the data set: Unbound drug level in C57Bl6 mouse brain at 10 mg/kg, sc at 0.5 hrs. As to conditions: in vivo. In kind it is ADME, organism-based. An outline of the steps:
as §2

The subject of data set [7] is Mus musculus. Nature of the data set: In vivo inhibition of MAGL in C57Bl6 mouse assessed as increase in 2-AG levels in brain at 1 mg/kg, sc measured at 0.5 hrs by LC-MS/MS method relative to control. It counts as functional. An outline of the steps:
as §1

Data set [8] has as its system Mus musculus. Nature of the data set: In vivo inhibition of MAGL in C57Bl6 mouse assessed as increase in 2-AG levels in brain at 1 mg/kg, sc measured after 1 to 24 hrs by LC-MS/MS method. It counts as functional, organism-based. An outline of the steps:
as §1

Data set [9] deals with Brain. Nature of the data set: Unbound drug level in C57Bl6 mouse brain at 1 mg/kg, sc at 0.5 hrs. In kind it is ADME, organism-based. As to conditions: in vivo. An outline of the steps:
as §2

For data set [10], the system named is Brain. In words: Ratio of unbound drug level in C57Bl6 mouse brain at 10 mg/kg, sc to 1 mg/kg, sc. As to conditions: in vivo. In kind it is ADME, organism-based. An outline of the steps: as §2
Data set [11] concerns the target T1, Monoglyceride lipase (Homo sapiens). In words: Inhibition of MAGL in human brain vascular pericytes. In kind it is cell-based. An outline of the steps: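 Human brain vascular pericytes grown in DMEM/F12 with 5% heat-inactivated FBS and pericyte growth supplement, then given alkyne-tagged probe (1000× DMSO stock) in medium for 1 h at 37 °C. Pellets lysed in PBS/0.25% SDS, proteome normalized to 1.0 mg/mL, Cu-catalyzed click with TAMRA azide, SDS-PAGE in-gel fluorescence. Two MAGL bands averaged; two biological replicates fitted to a dose–response curve.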

Data set [12] concerns the target T3, CES1 (liver carboxylesterase 1) (Homo sapiens, UniProt P23141).
T3 sequence (P23141 whole entry): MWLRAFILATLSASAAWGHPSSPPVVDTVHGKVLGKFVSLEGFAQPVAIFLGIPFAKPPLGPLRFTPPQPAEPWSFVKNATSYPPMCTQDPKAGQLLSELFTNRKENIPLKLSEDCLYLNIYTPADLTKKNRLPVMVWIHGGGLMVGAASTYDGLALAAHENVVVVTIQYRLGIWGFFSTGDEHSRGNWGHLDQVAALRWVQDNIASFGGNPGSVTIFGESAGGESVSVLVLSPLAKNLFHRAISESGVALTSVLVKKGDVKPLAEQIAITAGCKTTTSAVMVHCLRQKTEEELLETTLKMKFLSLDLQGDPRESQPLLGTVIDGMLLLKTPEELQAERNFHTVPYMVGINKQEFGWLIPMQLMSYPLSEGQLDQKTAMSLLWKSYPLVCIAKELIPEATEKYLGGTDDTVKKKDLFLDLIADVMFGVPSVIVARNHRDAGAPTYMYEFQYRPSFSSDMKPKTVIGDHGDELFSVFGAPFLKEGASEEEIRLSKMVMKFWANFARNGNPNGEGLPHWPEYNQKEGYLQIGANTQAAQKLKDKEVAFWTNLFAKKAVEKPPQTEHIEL
Nature of the data set: Inhibition of human CES1 at 10 uM relative to control.

Data set [13] in a line: Ratio of unbound drug level in C57Bl6 mouse brain to plasma at 1 to 10 mg/kg, sc. In kind it is ADME, organism-based.
Data set [14] has as its system Mus musculus. In words: In vivo inhibition of MAGL in C57Bl6 mouse assessed as increase in 2-AG levels in brain at 1 mg/kg, sc measured at 2 hrs by LC-MS/MS method. In kind it is functional, organism-based. An outline of the steps: as §1
Data set [15] can be described thus: Cmax in C57Bl6 mouse brain at 1 mg/kg, sc. Also noted: dose 1 mg/kg, route subcutaneous. It counts as ADME, organism-based. An outline of the steps:
as §2

The test system of data set [16] is Mus musculus. Nature of the data set: In vivo inhibition of MAGL in C57Bl6 mouse assessed as increase in 2-AG levels in brain at 10 mg/kg, sc measured after 24 hrs by LC-MS/MS method. It counts as functional, organism-based. The method in brief:
as §1

Data set [17] concerns the target T2, Platelet-activating factor acetylhydrolase (Homo sapiens). As to conditions: 10 uM.

The source made the active and inactive calls. No cut-off for these calls is given here.

For `O=C(OC(C(F)(F)F)C(F)(F)F)N1CC(c2ccn(-c3ccccc3)n2)C1`, the figures for the Ratio (in data set [1]; in the data set with Brain [10]) were 1.14e+06 M⁻¹ s⁻¹ and 100, respectively. Also, in [2], the inhibition – broadly, how much of the control response was suppressed – was greater than 70%. For the same compound, the “fold change (FC)” value in the data set with Mus musculus [3] amounted to 5; with Mus musculus [7], 3. Moreover, the Kp uu in [4] was 0.6. For the same compound, the Tmax (as a rule, the time at which the peak concentration occurs) in [5] is 30 min. Further, the entries for the “Drug uptake(free)” value with Brain [6] and in the data set on Brain [9] were 2 nM and 0.02 nM, respectively. In the data set with Mus musculus [8], the inhibition result is “inactive”. Moreover, the inhibition entry in [11] was “Active”.

The compound `O=C(OC(C(F)(F)F)C(F)(F)F)N1CCC(c2ccn(-c3ccccc3)n2)CC1` came in with an inhibition at 10 µM in data set [12] greater than 70%. For the same compound, the Kp uu in [13] stood at 0.5. Further, the inhibition entry in the data set on Mus musculus [14] and in the data set with Mus musculus [16] was “Active” each time. Also, in data set [15], the concentration peaked (Cmax) at 0.14 nM. The compound also displayed an inhibition in data set [17] greater than 70%.

(Values after ChEMBL document CHEMBL4028902, “Azetidine and Piperidine Carbamates as Efficient, Covalent Inhibitors of Monoacylglycerol Lipase” (J Med Chem, 2017).)
